These results are taken from ChEMBL document CHEMBL3526093, “Oxidative ipso substitution of 2,4-difluoro-benzylphthalazines: identification of a rare stable quinone methide and subsequent GSH conjugate” (Drug Metab Dispos, 2012).

Data set [1] can be described thus: Half life under physiological conditions. In kind it is ADME.
A further data set deals with T1, Cytochrome P450 1A2 (Homo sapiens, UniProt P05177).
T1 sequence (P05177 whole entry): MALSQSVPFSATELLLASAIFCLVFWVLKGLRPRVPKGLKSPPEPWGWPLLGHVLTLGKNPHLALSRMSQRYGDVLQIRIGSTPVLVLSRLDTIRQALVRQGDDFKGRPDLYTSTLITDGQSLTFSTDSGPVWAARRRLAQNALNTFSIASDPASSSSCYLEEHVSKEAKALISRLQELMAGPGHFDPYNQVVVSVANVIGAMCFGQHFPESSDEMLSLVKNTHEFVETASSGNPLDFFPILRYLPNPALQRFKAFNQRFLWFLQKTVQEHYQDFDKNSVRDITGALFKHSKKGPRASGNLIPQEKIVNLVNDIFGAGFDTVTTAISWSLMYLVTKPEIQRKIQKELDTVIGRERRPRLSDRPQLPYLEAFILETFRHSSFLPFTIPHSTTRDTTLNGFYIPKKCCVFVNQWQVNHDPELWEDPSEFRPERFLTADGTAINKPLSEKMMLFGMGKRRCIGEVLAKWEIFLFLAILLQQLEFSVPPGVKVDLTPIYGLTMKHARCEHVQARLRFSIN
Kind of data set: Drug metabolism assessed as human CYP1A2-mediated quinone methide metabolite formation at 10 uM by LC/MS method. Conditions: recombinant enzyme. The class given is ADME. The essentials:
(§1)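 Recombinant human P450 Supersomes (100 pmol/ml enzyme) in 0.1 M KH2PO4 pH 7.4 with 5 mM MgCl2 and substrate, prewarmed 2 min at 37°C. NADPH (2 mM) started the reaction, with GSH (5 mM) added 3 min later. Controls lacked GSH or NADPH. Aliquots at 0, 0.5 and 1 h were stopped in ice-cold acetonitrile, spun, and supernatants run on LC/MSn.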

For the next data set, the target named is Cytochrome P450 2C19 (Homo sapiens, UniProt P33261). Kind of data set: Drug metabolism assessed as human CYP2C19-mediated quinone methide metabolite formation at 10 uM by LC/MS method. In kind it is ADME. Conditions: recombinant enzyme. A digest of the protocol:
as §1

Data set [2] concerns Liver microsome. Kind of data set: Drug metabolism in human liver microsomes assessed as quinone methide metabolite formation at 10 uM by LC/MS method. In kind it is ADME. A digest of the protocol:
(§2)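 Pooled human liver microsomes (1 mg/ml protein) in 0.1 M KH2PO4 pH 7.4 with 5 mM MgCl2 and substrate, prewarmed 2 min at 37°C with shaking. Started with 2 mM NADPH, then 5 mM GSH added 3 min later. Controls omitted GSH or NADPH. Samples at 0, 0.5 and 1 h quenched in ice-cold acetonitrile, centrifuged, supernatant analysed by positive-ion ESI LC/MSn.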
A general note: Liver microsomes are a subcellular fraction often used to study metabolism.

The nature of data set [3]: Retention time of the compound by LC/MS method. The class given is physicochemical. The essentials:
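Reversed-phase C18 column (2.1 × 150 mm), 20 µl injection, 0.25 ml/min. A: 10 mM ammonium formate/0.1% formic acid in water. B: acetonitrile/0.1% formic acid. Gradient held at 10% B for 5 min, then to 90% B over 24 min, back to 10% B over 2 min, held 3 min (35 min run). Positive-ion electrospray detection.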

Data set [4] deals with T2, Cytochrome P450 3A4 (Homo sapiens, UniProt P08684). Kind of data set: Drug metabolism assessed as human CYP3A4-mediated quinone methide metabolite formation at 10 uM by LC/MS method. The class given is ADME. Conditions: recombinant enzyme. A digest of the protocol: as §1
The target of another data set is Cytochrome P450 2C9 (Homo sapiens, UniProt P11712). In words: Drug metabolism assessed as human CYP2C9-mediated quinone methide metabolite formation at 10 uM by LC/MS method. In kind it is ADME. The note with it: recombinant enzyme. The essentials:
as §1

For a further data set, the target named is Cytochrome P450 2D6 (Homo sapiens, UniProt P10635). In words: Drug metabolism assessed as human CYP2D6-mediated quinone methide metabolite formation at 10 uM by LC/MS method. The class given is ADME. Conditions: recombinant enzyme. The essentials:
as §1

A further data set concerns the target Cytochrome P450 2E1 (Homo sapiens, UniProt P05181). Kind of data set: Drug metabolism assessed as human CYP2E1-mediated quinone methide metabolite formation at 10 uM by LC/MS method. The class given is ADME. The note with it: recombinant enzyme. The essentials: as §1
Data set [5] deals with T2, Cytochrome P450 3A4. In words: Drug metabolism assessed as human CYP3A4-mediated compound formation using 10 uM [2-(6-(4-(4-(2,4-difluorobenzyl)phthalazin-1-yl)piperazin-1-yl)pyridin-3-yl)propan-2-ol] by LC/MS method. In kind it is ADME. Conditions: recombinant enzyme. A digest of the protocol: as §1
Data set [6] relates to Liver microsome. In words: Drug level in human liver microsomes treated with 10 uM [2-(6-(4-(4-(2,4-difluorobenzyl)phthalazin-1-yl)piperazin-1-yl)pyridin-3-yl)propan-2-ol] by LC/MS method. In kind it is ADME. A digest of the protocol: as §2

T2 sequence (P08684 whole entry): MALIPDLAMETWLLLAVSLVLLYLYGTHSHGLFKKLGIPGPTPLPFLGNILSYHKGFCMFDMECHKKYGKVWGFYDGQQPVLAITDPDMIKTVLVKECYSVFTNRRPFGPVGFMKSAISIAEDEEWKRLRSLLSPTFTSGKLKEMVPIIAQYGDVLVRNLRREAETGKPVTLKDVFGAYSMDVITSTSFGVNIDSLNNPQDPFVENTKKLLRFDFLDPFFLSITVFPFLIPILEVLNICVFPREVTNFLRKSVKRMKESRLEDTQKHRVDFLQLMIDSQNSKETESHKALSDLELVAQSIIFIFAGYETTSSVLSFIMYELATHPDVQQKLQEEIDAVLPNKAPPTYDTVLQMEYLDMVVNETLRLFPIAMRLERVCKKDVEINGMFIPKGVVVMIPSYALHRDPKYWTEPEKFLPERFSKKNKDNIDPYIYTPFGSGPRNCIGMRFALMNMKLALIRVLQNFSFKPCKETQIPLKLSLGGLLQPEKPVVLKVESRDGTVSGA
Cytochrome P450 2C19, sequence (P33261 whole entry): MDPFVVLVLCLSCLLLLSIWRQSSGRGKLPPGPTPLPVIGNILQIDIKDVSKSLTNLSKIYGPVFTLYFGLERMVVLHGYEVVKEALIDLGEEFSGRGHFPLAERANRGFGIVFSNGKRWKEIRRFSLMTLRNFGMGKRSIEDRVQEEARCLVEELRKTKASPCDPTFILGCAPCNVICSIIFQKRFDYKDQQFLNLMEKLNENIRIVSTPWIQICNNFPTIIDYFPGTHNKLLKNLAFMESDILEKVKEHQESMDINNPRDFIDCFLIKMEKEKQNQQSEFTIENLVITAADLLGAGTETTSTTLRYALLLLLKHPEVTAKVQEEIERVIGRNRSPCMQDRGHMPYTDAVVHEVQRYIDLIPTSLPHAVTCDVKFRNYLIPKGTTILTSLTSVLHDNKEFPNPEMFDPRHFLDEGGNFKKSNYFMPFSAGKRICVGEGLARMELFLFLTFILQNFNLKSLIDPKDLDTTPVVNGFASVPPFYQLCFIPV
Cytochrome P450 2D6, sequence (P10635 whole entry): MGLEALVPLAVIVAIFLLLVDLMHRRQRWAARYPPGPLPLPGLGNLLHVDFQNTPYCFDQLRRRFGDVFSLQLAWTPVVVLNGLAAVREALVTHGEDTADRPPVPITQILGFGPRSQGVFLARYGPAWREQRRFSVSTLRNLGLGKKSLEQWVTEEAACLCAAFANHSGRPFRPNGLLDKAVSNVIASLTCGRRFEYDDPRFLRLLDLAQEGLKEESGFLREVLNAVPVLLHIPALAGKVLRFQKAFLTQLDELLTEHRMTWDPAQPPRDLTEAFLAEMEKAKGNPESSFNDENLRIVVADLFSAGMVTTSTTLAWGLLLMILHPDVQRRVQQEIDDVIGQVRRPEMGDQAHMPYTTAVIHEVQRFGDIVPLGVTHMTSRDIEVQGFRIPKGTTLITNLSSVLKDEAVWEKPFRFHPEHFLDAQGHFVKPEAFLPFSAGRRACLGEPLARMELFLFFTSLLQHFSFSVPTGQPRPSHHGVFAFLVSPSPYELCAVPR
Cytochrome P450 2E1, sequence (P05181 whole entry): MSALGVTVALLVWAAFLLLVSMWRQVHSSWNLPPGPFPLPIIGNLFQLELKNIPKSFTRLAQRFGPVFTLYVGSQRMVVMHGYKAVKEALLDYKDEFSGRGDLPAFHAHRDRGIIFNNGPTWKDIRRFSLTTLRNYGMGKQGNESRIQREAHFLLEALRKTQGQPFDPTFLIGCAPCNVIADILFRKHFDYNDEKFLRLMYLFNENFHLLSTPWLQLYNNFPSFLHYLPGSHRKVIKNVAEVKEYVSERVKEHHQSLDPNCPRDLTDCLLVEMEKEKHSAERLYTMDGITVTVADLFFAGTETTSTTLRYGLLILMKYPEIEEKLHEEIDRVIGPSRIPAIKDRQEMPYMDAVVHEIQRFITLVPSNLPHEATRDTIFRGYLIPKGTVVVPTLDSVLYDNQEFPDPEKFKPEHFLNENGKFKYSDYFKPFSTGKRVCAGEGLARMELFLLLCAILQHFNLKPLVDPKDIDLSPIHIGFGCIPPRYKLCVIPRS
Cytochrome P450 2C9, sequence (P11712 whole entry): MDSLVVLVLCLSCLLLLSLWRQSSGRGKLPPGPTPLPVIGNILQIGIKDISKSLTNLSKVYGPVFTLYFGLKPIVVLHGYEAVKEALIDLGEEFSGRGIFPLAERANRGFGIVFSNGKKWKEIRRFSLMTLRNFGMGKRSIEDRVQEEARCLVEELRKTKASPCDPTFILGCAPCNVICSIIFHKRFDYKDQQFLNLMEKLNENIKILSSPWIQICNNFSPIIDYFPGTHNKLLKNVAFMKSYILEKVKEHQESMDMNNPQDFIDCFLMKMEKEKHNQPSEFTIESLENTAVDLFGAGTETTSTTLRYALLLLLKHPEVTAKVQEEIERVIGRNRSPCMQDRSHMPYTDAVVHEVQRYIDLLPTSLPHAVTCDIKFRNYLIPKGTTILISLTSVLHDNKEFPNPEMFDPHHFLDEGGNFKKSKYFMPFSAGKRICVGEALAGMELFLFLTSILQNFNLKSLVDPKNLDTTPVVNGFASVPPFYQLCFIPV

In the case of `C/C=C(/C(=C1C=CC(=O)C=C1)c1ccc(OCCN(C)C)cc1)c1ccccc1`, the half-life (as a rule, how long it takes for the measured level to halve) in [1] was 3 h.
Consider `CC(C)(O)c1ccc(N2CCN(c3nnc(Cc4ccc(F)cc4F)c4ccccc34)CC2)nc1`, for which the Drug metabolism entry at Cytochrome P450 1A2 is “metabolite_not_detected”; on Cytochrome P450 2C19, “metabolite_not_detected”; with Liver microsome [2] it was “metabolite_detected”; on Cytochrome P450 3A4 [4], “metabolite_detected”; at Cytochrome P450 2C9 it was “metabolite_not_detected”; at Cytochrome P450 2D6 it was “metabolite_not_detected”. Besides, at Cytochrome P450 2E1, the Drug metabolism result is recorded as “metabolite_not_detected”. In [3], this compound came in with a Retention_time of 14.8 min.
As to `CC(C)(O)c1ccc(N2CCN(c3nnc(/C=C4\C=CC(=O)C=C4F)c4ccccc34)CC2)nc1`, the Drug metabolism result on Cytochrome P450 3A4 [5] and in the data set on Liver microsome [6] was “metabolite_detected” throughout. In data set [3], this compound returned a Retention_time of 17.46 min.
`CC(C)(O)c1ccc(N2CCN(c3nnc(Cc4cc(SC[C@H](NC(=O)CC[C@H](N)C(=O)O)C(=O)NCC(=O)O)c(O)cc4F)c4ccccc34)CC2)nc1`: the Drug metabolism entry at Cytochrome P450 3A4 [5] and in the data set with Liver microsome [6] was “metabolite_detected” in each case. The same compound had a Retention_time in data set [3] of 9.92 min.
Take `C/C=C(/C(=C1C=CC(=O)C=C1)c1ccccc1)c1ccccc1`: the half-life in data set [1] was 4 h.
